Measurements as given in ChEMBL document CHEMBL3102735, “Enhancing the pharmacodynamic profile of a class of selective COX-2 inhibiting nitric oxide donors” (Bioorg Med Chem, 2014).
≈ marks a conversion by molar mass, not a printed value. Calls of active or inactive are those of the source. The calls are words filed in the database; no cut-off is given here.

Tests used:
[1] = Solubility of the compound in phosphate buffer saline at pH 7.4 after 90 mins by HPLC analysis; type: physicochemical
In short: (§1)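 DMSO stock (20 mM) diluted 2 µL into 198 µL PBS 0.01 M pH 7.4 or pepsin-free SGF 0.05 M pH 1.5, duplicate wells, shaken 90 min at 300 rpm. Filtrates analysed by HPLC with photodiode-array detection against seven-point standards (1–200 µM).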

[2] = Solubility of the compound in simulated gastric fluid at pH 1.5 after 90 mins by HPLC analysis; type: ADME; in short: as §1
Mus musculus [3] = assay: Analgesic activity in po dosed Swiss albino mouse assessed as reduction of acetic acid-induced writhing measured every 10 mins after 5 mins of administration; type: functional, organism-based
In short: (§2)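 Male Swiss albino mice (23–25 g), compound given orally in CMC vehicle; writhing induced by 0.6% acetic acid (10 mL/kg) ip. Stretching movements counted for 10 min, starting 5 min after administration; percent reduction versus CMC-treated animals.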

Thoracic aorta [4] = assay: Ex vivo vasorelaxant activity in Wistar rat endothelium thoracic aortic ring assessed as reduction of KCl-induced contraction at 0.001 uM to 10 uM relative to control; type: functional
In short: (§3)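 Endothelium-denuded thoracic aortic rings from male Wistar rats (250–350 g) in oxygenated Tyrode-type buffer at 37 °C, isometric tension recording. Rings precontracted with 30 mM KCl, then 3-fold increasing compound concentrations (1 nM–10 µM) added, also with 1 µM ODQ preincubated. Emax as % of KCl tone; pIC50; mean ± SE of 6–10 experiments.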

Thoracic aorta [5] = assay: Ex vivo vasorelaxant activity in Wistar rat endothelium thoracic aortic ring assessed as reduction of KCl-induced contraction in presence of guanylate cyclase inhibitor ODQ; type: functional; in short: as §3
Mus musculus [6] = assay: Analgesic activity in Swiss albino mouse assessed as reduction of acetic acid-induced writhing at 40 mg/kg, po measured every 10 mins after 5 mins of administration relative to control; type: functional; set-up: scale not given: the % may be the effect or the level left; in short: as §2
J774 = assay: Selectivity index, ratio of IC50 for COX-1 to IC50 for COX-2 in mouse J774 cells; type: cell-based
In short: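 J774 macrophages stimulated 24 h with E. coli LPS (10 µg/mL) to induce COX-2, with or without compound (0.01–10 µM); supernatant PGE2 by RIA. Triplicate wells, three experiments, percent inhibition versus control, IC50 by sigmoidal fit; selectivity as COX-1/COX-2 IC50 ratio.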

[7] = target: T1, Prostaglandin G/H synthase 2 (Mus musculus, UniProt Q05769); assay: Inhibition of LPS-induced COX-2 in mouse J774 cells using arachidonic acid as substrate assessed as inhibition of prostaglandin E2 production preincubated for 15 mins followed by substrate addition measured after 30 mins by RIA; type: cell-based
T1 sequence (Q05769 whole entry): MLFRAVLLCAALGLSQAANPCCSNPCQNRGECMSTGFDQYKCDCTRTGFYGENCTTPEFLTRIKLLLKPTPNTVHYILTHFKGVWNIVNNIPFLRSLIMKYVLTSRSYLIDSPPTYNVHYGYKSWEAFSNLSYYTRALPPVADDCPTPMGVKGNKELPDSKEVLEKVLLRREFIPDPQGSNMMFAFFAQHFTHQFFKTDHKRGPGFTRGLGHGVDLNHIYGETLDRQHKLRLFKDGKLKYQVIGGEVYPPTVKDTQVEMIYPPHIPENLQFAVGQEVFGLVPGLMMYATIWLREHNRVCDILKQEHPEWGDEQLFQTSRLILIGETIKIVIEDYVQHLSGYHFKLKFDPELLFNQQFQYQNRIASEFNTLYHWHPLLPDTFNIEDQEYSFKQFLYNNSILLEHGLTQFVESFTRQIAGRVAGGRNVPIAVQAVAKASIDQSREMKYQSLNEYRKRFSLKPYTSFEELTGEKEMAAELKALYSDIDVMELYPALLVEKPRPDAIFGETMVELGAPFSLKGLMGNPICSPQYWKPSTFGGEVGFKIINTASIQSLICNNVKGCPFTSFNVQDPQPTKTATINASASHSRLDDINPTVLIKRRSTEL

[8] = target: T2, Prostaglandin G/H synthase 1 (Mus musculus, UniProt P22437); assay: Inhibition of COX-1 in mouse J774 cells using arachidonic acid as substrate assessed as inhibition of prostaglandin E2 production preincubated for 15 mins followed by substrate addition measured after 30 mins by RIA; type: cell-based
T2 sequence (P22437 whole entry): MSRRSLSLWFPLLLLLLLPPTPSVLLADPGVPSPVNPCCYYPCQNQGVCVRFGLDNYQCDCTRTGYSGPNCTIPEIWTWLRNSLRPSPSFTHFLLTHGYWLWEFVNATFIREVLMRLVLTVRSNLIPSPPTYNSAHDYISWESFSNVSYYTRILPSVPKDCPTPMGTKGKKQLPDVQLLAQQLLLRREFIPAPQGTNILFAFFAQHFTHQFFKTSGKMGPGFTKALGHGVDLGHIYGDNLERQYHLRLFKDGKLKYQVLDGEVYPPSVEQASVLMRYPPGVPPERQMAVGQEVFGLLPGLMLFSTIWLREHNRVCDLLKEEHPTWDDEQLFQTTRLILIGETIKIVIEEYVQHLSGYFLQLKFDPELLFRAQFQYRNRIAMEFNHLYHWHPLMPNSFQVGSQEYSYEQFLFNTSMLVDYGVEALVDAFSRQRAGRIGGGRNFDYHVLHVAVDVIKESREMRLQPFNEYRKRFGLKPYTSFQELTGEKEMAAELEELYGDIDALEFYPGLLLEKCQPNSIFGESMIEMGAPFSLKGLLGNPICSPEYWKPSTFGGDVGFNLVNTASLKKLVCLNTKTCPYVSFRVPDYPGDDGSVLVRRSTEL
In short: (§4)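 J774 murine macrophages pretreated 15 min with compound (10 µM; lower concentrations 0.01–1 µM where needed), then incubated 30 min at 37 °C with 15 µM arachidonic acid; supernatant PGE2 measured by RIA. Triplicate wells, mean of three experiments of percent inhibition versus control; IC50 by sigmoidal fit.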

[9] = target: T3, Prostaglandin G/H synthase 2 (Mus musculus) (UniProt Q05769); assay: Inhibition of LPS-induced COX-2 in mouse J774 cells using arachidonic acid as substrate assessed as inhibition of prostaglandin E2 production at 10 uM preincubated for 15 mins followed by substrate addition measured after 30 mins by RIA; type: cell-based
T3 sequence (whole entry): T1 sequence (Q05769 whole entry)

[10] = target: T4, Prostaglandin G/H synthase 1 (Mus musculus) (UniProt P22437); assay: Inhibition of COX-1 in mouse J774 cells using arachidonic acid as substrate assessed as inhibition of prostaglandin E2 production at 10 uM preincubated for 15 mins followed by substrate addition measured after 30 mins by RIA; type: cell-based; in short: as §4
T4 sequence (whole entry): T2 sequence (P22437 whole entry)

Mus musculus [11] = assay: Analgesic activity in Swiss albino mouse assessed as reduction of acetic acid-induced writhing at 10 mg/kg, po measured every 10 mins after 5 mins of administration relative to control; type: functional; set-up: scale not given: the % may be the effect or the level left; in short: as §2
Mus musculus [12] = assay: Analgesic activity in Swiss albino mouse assessed as reduction of acetic acid-induced writhing at 20 mg/kg, po measured every 10 mins after 5 mins of administration relative to control; type: functional; set-up: scale not given: the % may be the effect or the level left; in short: as §2
[13] = Metabolic stability in Sprague-Dawley rat plasma assessed as compound remaining after 120 mins by LC-MS/MS analysis; type: ADME, cell-free; settings: read-out: Stability
In short: (§5)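 Compound (12 µL of 1 mM DMSO solution into 588 µL medium) incubated in PBS pH 7.4, pepsin-free SGF pH 1.5, or EDTA rat plasma. Aliquots taken at 0, 30, 60, 120 min and quenched with ice-cold acetonitrile containing internal standard; parent remaining as percent.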

[14] = Metabolic stability in Sprague-Dawley rat plasma assessed as compound remaining after 60 mins by LC-MS/MS analysis; type: ADME, cell-free; settings: read-out: Stability; in short: as §5
[15] = Metabolic stability in Sprague-Dawley rat plasma assessed as compound remaining after 30 mins by LC-MS/MS analysis; type: ADME, cell-free; settings: read-out: Stability; in short: as §5
[16] = Stability of the compound in simulated gastric fluid assessed as compound remaining at pH 1.5 after 120 mins by LC-MS/MS analysis; type: physicochemical; settings: read-out: Stability
In short: (§6)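 1 mM DMSO stock added to 0.01 M PBS (pH 7.4) or 0.05 M simulated gastric fluid without pepsin (pH 1.5 with HCl); incubated in hybridisation oven; aliquots at 0, 30, 60, 120 min quenched with ice-cold acetonitrile containing internal standard; parent remaining (%) measured.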

[17] = Stability of the compound in simulated gastric fluid assessed as compound remaining at pH 1.5 after 60 mins by LC-MS/MS analysis; type: physicochemical; settings: read-out: Stability; in short: as §6
[18] = Stability of the compound in phosphate buffer saline assessed as compound remaining at pH 7.4 after 30 mins by LC-MS/MS analysis; type: physicochemical; settings: read-out: Stability; in short: as §6
[19] = Stability of the compound in phosphate buffer saline assessed as compound remaining at pH 7.4 after 120 mins by LC-MS/MS analysis; type: physicochemical; settings: read-out: Stability; in short: as §5
[20] = Stability of the compound in simulated gastric fluid assessed as compound remaining at pH 1.5 after 30 mins by LC-MS/MS analysis; type: physicochemical; settings: read-out: Stability; in short: as §6
[21] = Stability of the compound in phosphate buffer saline assessed as compound remaining at pH 7.4 after 60 mins by LC-MS/MS analysis; type: physicochemical; settings: read-out: Stability; in short: as §6

Row | SMILES | solubility at 1.5 h [2] | Activity (Mus musculus [3]) | Emax (Thoracic aorta [4]) | Activity (Thoracic aorta [5]) | Activity (Mus musculus [6]) | Ratio IC50 (J774) | IC50 [7] | IC50 [8] | inhibition [9] | inhibition [10] | Activity (Mus musculus [11]) | Activity (Mus musculus [12]) | other results
1 | Cc1c(CC(=O)NC(CO[N+](=O)[O-])C(=O)O)cc(-c2ccc(S(C)(=O)=O)cc2)n1-c1ccc(F)cc1 (stereo not drawn) | 112 µM (≈ 58.2 µg/mL) | Dose-dependent effect | 25% | inactive | 50% | > 32 | 310 nM | > 10000 nM | 100% | 0% | 0% | 29% | solubility at 1.5 h [1]: 90.5 µM (≈ 47 µg/mL)
2 | Cc1c(CC(=O)NC(CCO)C(=O)O)cc(-c2ccc(S(C)(=O)=O)cc2)n1-c1ccc(F)cc1 (racemic) | – | – | – | – | – | > 16 | – | > 10000 nM | 89% | 19% | – | – | –
3 | Cc1c(CC(=O)NCCCO)cc(-c2ccc(S(C)(=O)=O)cc2)n1-c1ccc(F)cc1 | – | – | – | – | – | > 147 | – | > 10000 nM | 100% | 21% | – | – | –
4 | Cc1c(CC(=O)NC(CO)C(=O)O)cc(-c2ccc(S(C)(=O)=O)cc2)n1-c1ccc(F)cc1 (racemic) | – | Dose-dependent effect | – | – | 60% | > 62.5 | 160 nM | > 10000 nM | 100% | 23% | 27% | 59% | –
5 | Cc1c(CC(=O)NC(CO[N+](=O)[O-])C(=O)O)cc(-c2ccc(S(C)(=O)=O)cc2)n1-c1cccc(F)c1 (racemic) | – | Dose-dependent effect | 18% | inactive | 50% | > 71 | 140 nM | > 10000 nM | 100% | 0% | 12% | 47% | remaining at 2 h [13]: 28.6%; remaining at 1 h [14]: 57.1%; remaining at 0.5 h [15]: 71.4%; remaining at 2 h [16]: 87.5%; remaining at 1 h [17]: 93.8%; remaining at 0.5 h [18]: 75%; remaining at 2 h [19]: 37.5%; remaining at 0.5 h [20]: 100%; remaining at 1 h [21]: 50%

Second part, led by results:

Row | solubility at 1.5 h [2] | SMILES | Activity (Mus musculus [3]) | Emax (Thoracic aorta [4]) | Activity (Thoracic aorta [5]) | Activity (Mus musculus [6]) | Ratio IC50 (J774) | IC50 [7] | IC50 [8] | inhibition [9] | inhibition [10] | Activity (Mus musculus [11]) | Activity (Mus musculus [12]) | other results
6 | 150 µM (≈ 71.3 µg/mL) | Cc1c(CC(=O)NCCO[N+](=O)[O-])cc(-c2ccc(S(C)(=O)=O)cc2)n1-c1cccc(F)c1 | Dose-dependent effect | 49% | inactive | 55% | > 33 | 300 nM | > 10000 nM | 95% | 0% | 18% | 37% | solubility at 1.5 h [1]: > 200 µM
7 | < 1 µM | Cc1c(CC(=O)OCCO[N+](=O)[O-])cc(-c2ccc(S(C)(=O)=O)cc2)n1-c1cccc(F)c1 | – | – | – | – | – | – | – | – | – | – | – | remaining at 2 h [13]: 0%; remaining at 1 h [14]: 0%; remaining at 0.5 h [15]: 0%; remaining at 2 h [16]: 42.8%; remaining at 1 h [17]: 65.7%; remaining at 0.5 h [18]: 74.1%; remaining at 2 h [19]: 0.15%; remaining at 0.5 h [20]: 80.2%; remaining at 1 h [21]: 53.6%
